In ChEMBL document CHEMBL4477201, “Imidazopyridine and Pyrazolopiperidine Derivatives as Novel Inhibitors of Serine Palmitoyl Transferase” (J Med Chem, 2016):
Calls of active or inactive are those of the source. The calls are words filed in the database; no cut-off is given here.

Columns and labels:
[1] = biological target: T1, Serine palmitoyltransferase 1 (Homo sapiens, UniProt O15269); test: Inhibition of human SPT1 expressed in microsomes of HEK293 cells incubated for 1hr by LC/MS analysis
T1 sequence (O15269 whole entry): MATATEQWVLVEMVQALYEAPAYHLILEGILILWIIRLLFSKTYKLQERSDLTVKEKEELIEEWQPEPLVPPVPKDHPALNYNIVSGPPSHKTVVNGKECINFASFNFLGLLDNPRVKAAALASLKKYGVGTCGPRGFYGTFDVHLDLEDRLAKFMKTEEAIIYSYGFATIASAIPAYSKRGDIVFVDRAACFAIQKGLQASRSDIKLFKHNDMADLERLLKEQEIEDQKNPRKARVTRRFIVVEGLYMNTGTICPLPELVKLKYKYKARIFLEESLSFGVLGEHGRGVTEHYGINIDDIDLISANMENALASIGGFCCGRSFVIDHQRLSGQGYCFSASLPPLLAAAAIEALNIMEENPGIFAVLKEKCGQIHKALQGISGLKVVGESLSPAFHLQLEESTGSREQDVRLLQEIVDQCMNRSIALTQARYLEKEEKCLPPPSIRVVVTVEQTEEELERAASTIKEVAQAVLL
Summary of the method: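 SPT source was a microsomal fraction from HEK293 cells, with serine and palmitoyl coenzyme A as substrates. Formation of 3-ketodeoxysphinganine quantified by LC/MS. Inhibition determined at 10 concentrations per compound to give IC50.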

[2] = biological target: T2, Serine palmitoyltransferase 1 (Homo sapiens) (UniProt O15269); test: (§1) Inhibition of SPT1 in human MCF7 cells assessed as suppression of 14C-serine incorporation into ceramide incubated for 2 hrs in presence of 4-HPR; type: cell-based
T2 sequence (whole entry): T1 sequence (O15269 whole entry)
Summary of the method: (§2)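 Human MCF-7 cells incubated 2 h with a range of compound concentrations or DMSO control media. Medium contained 14C-serine plus 25 uM 4-HPR to activate SPT. 14C-serine-labeled ceramide products quantified to give EC50.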

[3] = biological target: T1, Serine palmitoyltransferase 1; test: as §1; type: cell-based; summary of the method: as §2
[4] = Toxicity in diet-induced obese C57Bl/6 mouse assessed as decrease in food intake at 25 mg/kg, po qd for 4 weeks; type: organism-based; conditions: in vivo, 672 h
Summary of the method: (§3)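 Food intake monitored in DIO mice during 4 weeks of daily oral dosing.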

[5] = Fraction unbound in rat; type: ADME
Rattus norvegicus [6] = test: Increase in HDL level in cholic acid/cholesterol-fed Sprague-Dawley rat model of dyslipidemia administered bid through oral gavage measured after 1 week by FPLC analysis relative to vehicle-treated control; type: functional, organism-based
Summary of the method: (§4)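 Sprague Dawley rats fed a cholic acid/cholesterol diet for 14 days, then dosed orally BID for 7 days at five dose levels, n=6. Serum ceramides and VLDL and HDL cholesterol compared with vehicle (dose 0). Mean ± SEM; Dunnett's test, p<0.05.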

[7] = Dissociation constant, pKa of the compound; type: physicochemical
[8] = Lipophilicity, log P of compound; type: physicochemical; conditions: octanol/water
[9] = Drug uptake in diet-induced obese C57Bl/6 mouse liver at 1 mg/kg, po qd for 4 weeks measured 6 hrs post last dose; type: ADME, organism-based; conditions: read-out: Drug uptake
Summary of the method: (§5)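 Male DIO mice dosed orally for 4 weeks. Sacrificed 6 h after the last dose. Compound measured in serum (ng/mL) and liver (ng/g), and the liver:serum ratio calculated.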

[10] = AUC (0 to 24 hrs) in Sprague-Dawley rat at 1 mg/kg, iv; type: ADME, organism-based; parameters: time < 24 hr, dose 1 mg/kg, route intravenous; conditions: in vivo
Summary of the method: (§6)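 Single dose to fasted male Sprague Dawley rats, IV at 1 mg/kg or oral at 3 mg/kg. Plasma levels followed to derive AUC0-24hr, Cmax, half-life, Vdss and oral bioavailability.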

[11] = Cmax in Sprague-Dawley rat at 1 mg/kg, iv; type: ADME, organism-based; parameters: dose 1 mg/kg, route intravenous; conditions: in vivo; summary of the method: as §6
[12] = Half life in Sprague-Dawley rat at 1 mg/kg, iv; type: ADME, organism-based; conditions: in vivo; summary of the method: as §6
[13] = Volume of distribution at steady state in Sprague-Dawley rat at 1 mg/kg, iv; type: ADME, organism-based; conditions: in vivo, read-out: Vdss; summary of the method: as §6
[14] = AUC (0 to 24 hrs) in Sprague-Dawley rat at 3 mg/kg,po; type: ADME, organism-based; parameters: time < 24 hr, dose 3 mg/kg, route oral; conditions: in vivo; summary of the method: as §6
[15] = Cmax in Sprague-Dawley rat at 3 mg/kg,po; type: ADME, organism-based; parameters: dose 3 mg/kg, route oral; conditions: in vivo; summary of the method: as §6
[16] = Half life in Sprague-Dawley rat at 3 mg/kg,po; type: ADME, organism-based; conditions: in vivo; summary of the method: as §6
[17] = Volume of distribution at steady state in Sprague-Dawley rat at 3 mg/kg,po; type: ADME, organism-based; conditions: in vivo
Summary of the method: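 Male Sprague Dawley rats, fasted, single oral dose of 3 mg/kg. A parallel arm received 1 mg/kg IV. Plasma was sampled for pharmacokinetics over 0-24 hr. Steady-state volume of distribution is reported […], in mL/kg.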

[18] = Oral bioavailability in Sprague-Dawley rat at 3 mg/kg; type: ADME, organism-based; conditions: in vivo; summary of the method: as §6
Mus musculus [19] = test: Reduction in total plasma ceramide level in C57BL6 mouse administered through gavage after 6 hrs by mass spectrometry relative to vehicle-treated control; type: functional
Summary of the method: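 Normal C57bl6 mice given a single oral dose at six dose levels, n=3 per group. Plasma collected 6 h post dose. C16:0, C20:0, C22:0, C24:0 and C24:1 ceramides measured by mass spectrometry and summed; total reduction calculated versus vehicle. ED50 derived from the dose-response; mean ± SEM.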

Rattus norvegicus [20] = test: Reduction in vLDL level in cholic acid/cholesterol-fed Sprague-Dawley rat model of dyslipidemia at 1 to 60 mg/kg administered bid through oral gavage measured after 1 week by FPLC analysis relative to vehicle-treated control; type: functional, organism-based; summary of the method: as §4
Rattus norvegicus [21] = test: Reduction in total plasma ceramide level in cholic acid/cholesterol-fed Sprague-Dawley rat model of dyslipidemia at 10 to 60 mg/kg administered bid through oral gavage measured after 1 week by FPLC analysis relative to vehicle-treated control; type: functional, organism-based; summary of the method: as §4
Mus musculus [22] = test: Reduction in total plasma ceramide level in diet-induced obese C57BL6 mouse administered daily through oral gavage for 28 days measured 2 hrs post last dose relative to lean control; type: functional, organism-based
Summary of the method: (§7)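 DIO mice dosed orally for 28 days, with myriocin as positive control and lean mice as reference. Total and C18:0 plasma ceramides measured 2 h after the final dose.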

Mus musculus [23] = test: Reduction in plasma C18:0 ceramide level in diet-induced obese C57BL6 mouse at 1 to 60 mg/kg administered daily through oral gavage for 28 days measured 2 hrs post last dose relative to lean control; type: functional, organism-based; summary of the method: as §7
[24] = Toxicity in rat assessed as induction of gastric enteropathy during 14 days toxicology study; conditions: in vivo, 336 h
Mus musculus [25] = test: Reduction in blood glucose in diet-induced obese C57BL6 mouse at 25 mg/kg, po qd for 4 weeks by oral glucose tolerance test relative to lean control; type: functional, organism-based
Summary of the method: (§8)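 After 4 weeks of oral dosing, DIO mice underwent an oral glucose tolerance test. Insulin and glucose AUC compared with lean mice; trend assessed by ANOVA trend analysis.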

Mus musculus [26] = test: Reduction in serum insulin in diet-induced obese C57BL6 mouse at 25 mg/kg, po qd for 4 weeks by oral glucose tolerance test relative to lean control; type: functional, organism-based; summary of the method: as §8
[27] = Toxicity in diet-induced obese C57Bl/6 mouse assessed as decrease in food intake at 10 mg/kg, po qd for 4 weeks; type: organism-based; conditions: in vivo, 672 h; summary of the method: as §3
[28] = Drug uptake in diet-induced obese C57Bl/6 mouse serum at 1 mg/kg, po qd for 4 weeks measured 6 hrs post last dose; type: ADME, organism-based; conditions: read-out: Drug uptake; summary of the method: as §5
[29] = Drug uptake in diet-induced obese C57Bl/6 mouse serum at 3 mg/kg, po qd for 4 weeks measured 6 hrs post last dose; type: ADME, organism-based; conditions: read-out: Drug uptake; summary of the method: as §5
[30] = Drug uptake in diet-induced obese C57Bl/6 mouse serum at 10 mg/kg, po qd for 4 weeks measured 6 hrs post last dose; type: ADME, organism-based; conditions: read-out: Drug uptake; summary of the method: as §5
[31] = Drug uptake in diet-induced obese C57Bl/6 mouse serum at 0.1 mg/kg, po qd for 4 weeks measured 6 hrs post last dose; type: ADME, organism-based; conditions: read-out: Drug uptake; summary of the method: as §5
[32] = Drug uptake in diet-induced obese C57Bl/6 mouse serum at 25 mg/kg, po qd for 4 weeks measured 6 hrs post last dose; type: ADME, organism-based; conditions: read-out: Drug uptake; summary of the method: as §5
[33] = Drug uptake in diet-induced obese C57Bl/6 mouse liver at 3 mg/kg, po qd for 4 weeks measured 6 hrs post last dose; type: ADME, organism-based; conditions: read-out: Drug uptake; summary of the method: as §5
[34] = Drug uptake in diet-induced obese C57Bl/6 mouse liver at 10 mg/kg, po qd for 4 weeks measured 6 hrs post last dose; type: ADME, organism-based; conditions: read-out: Drug uptake; summary of the method: as §5
[35] = Drug uptake in diet-induced obese C57Bl/6 mouse liver at 0.1 mg/kg, po qd for 4 weeks measured 6 hrs post last dose; type: ADME, organism-based; conditions: read-out: Drug uptake; summary of the method: as §5
[36] = Drug uptake in diet-induced obese C57Bl/6 mouse liver at 25 mg/kg, po qd for 4 weeks measured 6 hrs post last dose; type: ADME, organism-based; conditions: read-out: Drug uptake; summary of the method: as §5
[37] = Ratio of drug uptake in diet-induced obese C57Bl/6 mouse liver to serum at 1 mg/kg, po qd for 4 weeks measured 6 hrs post last dose; type: ADME, organism-based; summary of the method: as §5
[38] = Ratio of drug uptake in diet-induced obese C57Bl/6 mouse liver to serum at 3 mg/kg, po qd for 4 weeks measured 6 hrs post last dose; type: ADME, organism-based; summary of the method: as §5
[39] = Ratio of drug uptake in diet-induced obese C57Bl/6 mouse liver to serum at 10 mg/kg, po qd for 4 weeks measured 6 hrs post last dose; type: ADME, organism-based; summary of the method: as §5
[40] = Ratio of drug uptake in diet-induced obese C57Bl/6 mouse liver to serum at 0.1 mg/kg, po qd for 4 weeks measured 6 hrs post last dose; type: ADME, organism-based; conditions: other tissue; summary of the method: as §5
[41] = Ratio of drug uptake in diet-induced obese C57Bl/6 mouse liver to serum at 25 mg/kg, po qd for 4 weeks measured 6 hrs post last dose; type: ADME, organism-based; summary of the method: as §5
Mus musculus [42] = test: Reduction in total liver ceramide level in diet-induced obese C57BL6 mouse at 1 to 60 mg/kg administered daily through oral gavage for 28 days measured 6 hrs post last dose relative to lean control; type: functional, organism-based
Summary of the method: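 Liver total ceramide levels measured in DIO mice after 4 weeks of oral dosing.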

Mus musculus [43] = test: Reduction in plasma C18:0 ceramide level in diet-induced obese C57BL6 mouse at 0.5 mg/kg administered daily through oral gavage for 28 days measured 2 hrs post last dose relative to lean control; type: functional, organism-based
Summary of the method: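 DIO mice received daily oral doses for 4 weeks as part of a dose-response study. Plasma was sampled 2 h after the final dose. Total and C18:0 plasma ceramides were measured and compared with those of lean control mice. At the end of dosing, the same cohort underwent an oral glucose tolerance test.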

SMILES: CCCCCCC(=O)N1CCc2c(c(-c3ccc(C(C)(C)C(=O)O)cc3)nn2C)C1
- IC50 [1]: 63.9 nM
- inhibition [2]: Dose-dependent effect
- EC50 [3]: 4220 nM
- Activity [4]: Toxic
- fraction unbound [5]: 0.02
- Activity (Rattus norvegicus [6]): Dose-dependent effect
- pKa [7]: 4.19
- logP [8]: 4.66
- concentration at 6 h [9]: 61200 ng/g
- AUC(0-t) at 24 h [10]: 190 ng·h/mL
- Cmax [11]: 756 ng/mL
- half-life [12]: 310 min
- Vd [13]: 8.33 L/kg
- AUC(0-t) at 24 h [14]: 155 ng·h/mL
- Cmax [15]: 16.3 ng/mL
- half-life [16]: 459 min
- Vdss [17]: 126000 mL/kg
- bioavailability [18]: 33%
- Activity (Mus musculus [19]): Dose-dependent effect
- ED50 (Mus musculus [19]; C57BL6, po): 8.8 mg/kg
- Activity (Rattus norvegicus [20]): inactive
- Activity (Rattus norvegicus [21]): Active
- Activity (Mus musculus [22]): Dose-dependent effect
- Activity (Mus musculus [23]): Active
- Activity [24]: Toxic
- Activity (Mus musculus [25]): Active
- Activity (Mus musculus [26]): Active
- Activity [27]: Non-Toxic
- concentration at 6 h [28]: 141 ng/mL
- concentration at 6 h [29]: 665 ng/mL
- concentration at 6 h [30]: 855 ng/mL
- concentration at 6 h [31]: 5 ng/mL
- concentration at 6 h [32]: 1210 ng/mL
- concentration at 6 h [33]: 83800 ng/g
- concentration at 6 h [34]: 130000 ng/g
- concentration at 6 h [35]: 26500 ng/g
- concentration at 6 h [36]: 119000 ng/g
- Kp at 6 h [37]: 434
- Kp at 6 h [38]: 126
- Kp at 6 h [39]: 152
- Ratio [40]: 5292
- Kp at 6 h [41]: 99
- Activity (Mus musculus [42]): Active

SMILES: CCCCCCC(=O)CCCCCC/C=C/C[C@@H](O)[C@H](O)[C@@](N)(CO)C(=O)O [MYRIOCIN]
- EC50 [3]: 49.5 nM
- Activity (Mus musculus [43]): Active
